According to ChEMBL document CHEMBL2177094, “Structure dependence of long-chain [18F]fluorothia fatty acids as myocardial fatty acid oxidation probes” (J Med Chem, 2012):

Tests used:
[1] = system: Muscle tissue; assay: Biodistribution in overnight fasted Sprague-Dawley rat muscle organic fraction at 0.7 to 1.4 MBq, iv preincubated with POCA for 2 hrs before compound administration measured at 120 mins post treatment by Folch-type extraction method; type: ADME, organism-based; conditions: in vivo
Method in brief: (§1)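 Female Sprague-Dawley rats, fasted overnight, under isoflurane (3.5% induction, 1.5% maintenance). [18F] tracer in 0.5–1.0% BSA/saline was given by tail vein. POCA group: 30 mg/kg i.p. 120 min before tracer. About 0.5 g tissue was homogenized and sonicated in chloroform/methanol (2:1) at 0 °C, then 40% urea and 5% H2SO4 were added and spun 10 min at 1,800 g. Aqueous, organic and pellet fractions were counted as % of total.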

[2] = system: Liver; assay: Drug uptake in overnight fasted Sprague-Dawley rat liver at 0.7 to 1.4 MBq, iv at 120 mins; type: ADME, organism-based; conditions: in vivo, 2 h
Method in brief: (§2)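 Female rats fasted overnight, under isoflurane (3.5% induction, 1.5% maintenance). 18F-labelled tracer formulated in 0.5–1.0% BSA/saline, injected via tail vein. Tissues harvested at 30 or 120 min, weighed, gamma-counted, decay-corrected. Uptake expressed as % dose kg/g, i.e. tissue CPM × body wt (kg) × 100 / (tissue wt (g) × dose CPM). POCA groups received 30 mg/kg i.p. 2 h before tracer. n = 5–6.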

[3] = system: Brain; assay: Drug uptake in overnight fasted Sprague-Dawley rat brain at 0.7 to 1.4 MBq, iv preincubated with POCA for 2 hrs before compound administration measured at 120 mins post treatment; type: ADME, organism-based; conditions: in vivo
Method in brief: (§3)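 Overnight-fasted female Sprague-Dawley rats under isoflurane received the [18F] tracer in 0.5–1.0% BSA/saline by tail vein. POCA group: 30 mg/kg i.p. 2 h before tracer. Tissues were excised at 30 or 120 min, weighed and gamma-counted with decay correction. Uptake = % dose kg/g, i.e. CPM tissue × body wt (kg) × 100 / (tissue wt (g) × CPM dose). n = 5–6.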

[4] = system: Bone; assay: Drug uptake in overnight fasted Sprague-Dawley rat bone at 0.7 to 1.4 MBq, iv preincubated with POCA for 2 hrs before compound administration measured at 30 mins post treatment; type: ADME, organism-based, Bone element; conditions: in vivo, 0.5 h; method in brief: as §3
[5] = system: Liver; assay: Biodistribution in overnight fasted Sprague-Dawley rat liver aqueous fraction at 0.7 to 1.4 MBq, iv preincubated with POCA for 2 hrs before compound administration measured at 30 mins post treatment by Folch-type extraction method; type: ADME, organism-based; conditions: in vivo, 0.5 h; method in brief: as §1
[6] = system: Heart; assay: Biodistribution in overnight fasted Sprague-Dawley rat heart aqueous fraction at 0.7 to 1.4 MBq, iv at 30 mins by Folch-type extraction method; type: ADME, organism-based; conditions: in vivo, 0.5 h; method in brief: as §1
[7] = system: Bone; assay: Drug uptake in overnight fasted Sprague-Dawley rat bone at 9 to 11 MBq, iv at 55 to 115 mins by microPET analysis; type: ADME, organism-based, Bone element; conditions: in vivo
Method in brief: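 Overnight-fasted female Sprague-Dawley rats under isoflurane were scanned by microPET/CT after tail-vein tracer. Dynamic acquisition over the upper thorax ran for 50 min, then a static whole-body scan from 55–115 min p.i. 2–5 rats per tracer; preliminary, representative images.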

[8] = system: Liver; assay: Biodistribution in overnight fasted Sprague-Dawley rat liver pellet fraction at 0.7 to 1.4 MBq, iv preincubated with POCA for 2 hrs before compound administration measured at 120 mins post treatment by Folch-type extraction method; type: ADME, organism-based; conditions: in vivo; method in brief: as §1
[9] = system: Liver; assay: Biodistribution in overnight fasted Sprague-Dawley rat liver pellet fraction at 0.7 to 1.4 MBq, iv preincubated with POCA for 2 hrs before compound administration measured at 30 mins post treatment by Folch-type extraction method; type: ADME, organism-based; conditions: in vivo, 0.5 h; method in brief: as §1
[10] = system: Liver; assay: Biodistribution in overnight fasted Sprague-Dawley rat liver organic fraction at 0.7 to 1.4 MBq, iv at 30 mins by Folch-type extraction method; type: ADME, organism-based; conditions: in vivo, 0.5 h; method in brief: as §1
[11] = system: Muscle tissue; assay: Drug uptake in overnight fasted Sprague-Dawley rat muscle at 0.7 to 1.4 MBq, iv at 30 mins; type: ADME, organism-based; conditions: in vivo, 0.5 h; method in brief: as §2
[12] = system: Muscle tissue; assay: Ratio of drug uptake in overnight fasted Sprague-Dawley rat muscle at 0.7 to 1.4 MBq, iv preincubated with POCA for 2 hrs before compound administration measured at 120 mins post treatment to drug uptake in overnight fasted Sprague-Dawley rat muscle at 0.7 to 1.4 MBq, iv at 120 mins; type: ADME, organism-based; conditions: in vivo
Method in brief: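 Ratio of skeletal muscle uptake (% dose kg/g) 120 min after tail-vein tracer in rats given POCA 30 mg/kg i.p. 2 h beforehand to that in fasted control rats. Radioactivity was decay-corrected and normalized to tissue and body weight.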

[13] = system: Heart; assay: Ratio of drug uptake in overnight fasted Sprague-Dawley rat heart at 0.7 to 1.4 MBq, iv at 30 mins to drug uptake in overnight fasted Sprague-Dawley rat heart at 0.7 to 1.4 MBq, iv preincubated with POCA for 2 hrs before compound administration measured at 30 mins post treatment; type: ADME, organism-based; conditions: in vivo, 0.5 h
Method in brief: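 Ratio of heart uptake (% dose kg/g) 30 min after tail-vein tracer in fasted control rats to that in rats given POCA 30 mg/kg i.p. 2 h before tracer. Tissue radioactivity was decay-corrected and weight-normalized.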

[14] = system: Heart; assay: Metabolic stability in overnight fasted Sprague-Dawley rat heart at 9 to 11 MBq, iv measured at 55 to 115 mins by microPET analysis; type: ADME, organism-based; conditions: in vivo

| SMILES | Drug uptake [1] [%] | Drug uptake [2] [%IDKg/g] | Drug uptake [3] [%IDKg/g] | Drug uptake [4] [%IDKg/g] | Drug uptake [5] [%] | Drug uptake [6] [%] | Drug uptake [7] | Drug uptake [8] [%] | Drug uptake [9] [%] | Drug uptake [10] [%] | Drug uptake [11] [%IDKg/g] | Ratio [12] | Ratio [13] | Stability [14] |
| --- | --- | --- | --- | --- | --- | --- | --- | --- | --- | --- | --- | --- | --- | --- |
| O=C(O)CCCCSCCCCCCCCCCCC[18F] | 59.27 | 0.7548 | 0.0519 | 0.1037 | 10.75 | 4.02 | Active | 27.76 | 34.35 | 45.61 | 0.039 | 2.2 |  |  |
| O=C(O)CCSCCCCCCCCCCCCCC[18F] | 58.25 | 0.3759 | 0.031 | 0.2289 | 31.69 | 3.97 | Active | 22.07 | 16.53 | 51.66 | 0.0303 |  | 1.7 |  |
| O=C(O)CCSCCCCCCCCCCCC[18F] | 48.14 | 0.47 | 0.0578 | 0.179 | 20.23 | 2.63 | Active | 38.47 | 38.07 | 48.25 | 0.031 | 2.7 |  |  |
| O=C(O)CCSCCCC/C=C\CCCCCCCC[18F] | 53.25 | 0.8488 | 0.0206 | 0.1475 | 16.3 | 2.86 | Active | 23.82 | 24.88 | 19.87 | 0.0201 |  |  | Stable |
